Published values pooled from the literature.
Compare with care: the assays were run in different laboratories.
Read-out: cell growth or viability

Cc1nc(Nc2ncc(C(=O)Nc3c(C)cccc3Cl)s2)cc(N2CC[C@H](O)C2)n1
inhibition (CCRF-CEM; ATP luminescence; 10 µM; 72 h): 14%

COc1cccc2c1C(=O)c1c(O)c3c(c(O)c1C2=O)C[C@@](O)(C(=O)CO)C[C@@H]3O[C@H]1C[C@H](N)[C@H](O)[C@H](C)O1
IC50 (RKO; 96 h): 0.00473 µM

COc1ccc(-c2nn(-c3ccccc3)cc2C=Nc2c(N)nc(S)nc2O)cc1
CC50 (CCRF-CEM; 48 h): < 20 µM

O=C(N[C@@H](CSCc1ccc([N+](=O)[O-])cc1)C(=O)NO)c1ccccc1
IC50 (HCC4006; MTT; 48 h): 10.1 µM

CC(=O)ON=C1C=CC(=C(C#N)c2ccccc2)C=C1
IC50 (HDF-1; MTT; 24 h): 27.4 µg/mL

C[C@H](Nc1ccc2c(c1)OCCn1cc(N3C(=O)OC[C@H]3C(F)F)nc1-2)C(N)=O
EC50 (HCC202; ATP luminescence; 5 days): 0.0154 µM

Nc1nc(S)nc(O)c1N=Cc1cn(-c2ccccc2)nc1-c1ccc([N+](=O)[O-])cc1
CC50 (CCRF-CEM; 48 h): > 40 µM

C=C(NC(=O)C(=C)NC(=O)c1csc(C2=N[C@@H]3c4csc(n4)[C@H]4NC(=O)c5csc(n5)[C@H]([C@](C)(O)[C@@H](C)O)NC(=O)[C@H]5CSC(=N5)/C(=C/C)NC(=O)[C@H]([C@@H](C)O)NC(=O)c5csc(n5)[C@]3(CC2)NC(=O)[C@H](C)NC(=O)C(=C)NC(=O)[C@H](C)NC(=O)[C@H]([C@@H](C)CC)N[C@@H]2C=Cc3c([C@H](C)O)cc(nc3[C@H]2O)C(=O)O[C@@H]4C)n1)C(N)=O
EC50 (ES-2): 1.2 µM

Nc1nc(S)nc(O)c1N=Cc1cn(-c2ccccc2)nc1-c1ccccc1
CC50 (CCRF-CEM; 48 h): < 20 µM

O=C(N[C@@H](CSCc1nc2cc([N+](=O)[O-])ccc2[nH]1)C(=O)NO)c1ccccc1
IC50 (HCC4006; MTT; 48 h): < 500 µM

Nc1nc(S)nc(O)c1N=Cc1cn(-c2ccccc2)nc1-c1ccc(Cl)cc1
CC50 (CCRF-CEM; 24 h): 15.1 µM

CN1CCC(NC2CCc3[nH]c4c(C(N)=O)ccc(-c5ccccc5Cl)c4c3C2)CC1 (stereo not drawn)
IC50 (RKO; 96 h): 0.00017 µM
